According to ChEMBL document CHEMBL4808162, “Constraining the Side Chain of C-Terminal Amino Acids in Apelin-13 Greatly Increases Affinity, Modulates Signaling, and Improves the Pharmacokinetic Profile” (J Med Chem, 2021):
Activity calls are given as the source filed them. No cut-off for these calls is given here.

How the values were obtained:
Apelin receptor [1] = target: T1, Apelin receptor (Homo sapiens, UniProt P35414); assay: Agonist activity at human APJ receptor expressed in HEK293T cells co-expressing Galphai1 RlucII assessed as dissociation of Galphai1 from Gbetta/gamma subunit measured using coelenterazine luciferase substrate incubated for 5 mins by BRET assay; assay type: functional, cell-based, HEK293
T1 sequence (P35414 whole entry): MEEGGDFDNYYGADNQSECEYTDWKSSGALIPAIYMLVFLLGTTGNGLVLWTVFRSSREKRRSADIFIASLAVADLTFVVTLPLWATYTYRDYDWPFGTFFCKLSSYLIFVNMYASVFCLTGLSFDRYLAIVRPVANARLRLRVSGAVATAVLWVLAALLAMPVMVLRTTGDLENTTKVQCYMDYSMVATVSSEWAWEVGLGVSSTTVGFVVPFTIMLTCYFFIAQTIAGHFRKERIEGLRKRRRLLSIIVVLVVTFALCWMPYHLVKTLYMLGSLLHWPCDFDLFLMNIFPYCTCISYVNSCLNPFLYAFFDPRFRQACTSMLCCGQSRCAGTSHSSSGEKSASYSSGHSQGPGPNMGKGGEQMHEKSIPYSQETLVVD

Apelin receptor [2] = target: T1, Apelin receptor; assay: Agonist activity at human APJ receptor expressed in HEK293 cells co-expressing Rlucll-beta-arrestin2 assessed as induction of beta-arrestin2 recruitment to receptor incubated for 30 mins by BRET assay; assay type: functional, cell-based
Rattus norvegicus [3] = assay: Effect on mean arterial blood pressure in Sprague-Dawley rat at 65 nmol/kg, iv bolus injection measured after 1 min; assay type: functional, organism-based
Method in brief: (§1)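 Male Sprague-Dawley rats (250−300 g) under ketamine/xylazine (87/13 mg/kg i.m.) on a thermostatic pad. Mean arterial pressure recorded through a right carotid catheter. Saline vehicle bolus given, then 5 min later the peptide i.v. at 19.6 nmol/kg (n = 5) or 65 nmol/kg.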

Apelin receptor [4] = target: T1, Apelin receptor; assay: Agonist activity at human APJ receptor expressed in HEK293T cells co-expressing PDZ-Rho-Gef-RLucll and rGFP-CAAX assessed as induction of recruitment of Galpha12 to cell membrane using coelenterazine luciferase substrate incubated for 5 mins by BRET assay; assay type: functional, cell-based, HEK293
Apelin receptor [5] = target: T1, Apelin receptor; assay: Displacement of [125I] [NIe75,Tyr77]Pyr-apelin-13 from YFP-tagged human APJ receptor expressed in HEK293 cells incubated for 1 hr by gamma counting analysis; assay type: cell-based
[6] = target: T2, Apelin receptor (Homo sapiens) (UniProt P35414); assay: Agonist activity at human APJ receptor expressed in HEK293 cells co-expressing Rlucll-beta-arrestin2 assessed as induction of beta-arrestin2 recruitment to receptor incubated for 30 mins by BRET assay relative to control; assay type: functional, cell-based
T2 sequence (whole entry): T1 sequence (P35414 whole entry)
Method in brief: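 HEK293 cells transiently transfected with PEI, carrying hAPJ-GFP10 and RlucII-β-arrestin2. Cells replated at 50 000/well after 24 h, washed, and placed in HBSS. Ligand given at 10⁻⁵ to 10⁻¹¹ M for 30 min at room temperature. 5 μM coelenterazine 400A added, BRET² ratio GFP10/RlucII read. EC50 from dose-response fit; three experiments, each in triplicate.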

[7] = target: T2, Apelin receptor (Homo sapiens); assay: Agonist activity at human APJ receptor expressed in HEK293T cells co-expressing PDZ-Rho-Gef-RLucll and rGFP-CAAX assessed as induction of recruitment of Galpha12 to cell membrane using coelenterazine luciferase substrate incubated for 5 mins by BRET assay relative to control; assay type: functional, cell-based; details: HEK293, filed as partial agonist
Method in brief: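 HEK293T cells (35 000/well) transiently transfected with PEI 48 h before assay, carrying hAPJ, Gα12, Gβ1, Gγ1 and the ebBRET pair PDZ-RhoGEF-RLucII / rGFP-CAAX. Ligand stimulation for 5 min. Curves fitted as normalized variable-slope dose-response with Hill slope shared; eight experiments, each singly.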

Rattus norvegicus [8] = assay: Hypotensive effect in Sprague-Dawley rat assessed as drop in mean arterial blood pressure at 19.6 nmol/kg, iv bolus injection measured after 1 min; assay type: functional; method in brief: as §1
[9] = Stability in Sprague-Dawley rat plasma assessed as half life measured up to 24 hrs by UPLC-MS analysis; assay type: ADME, cell-free
Method in brief: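 Peptide (6 μL of 1 mM aqueous solution) incubated with 27 μL male Sprague-Dawley rat plasma at 37 °C. Time points 0, 1, 2, 4, 7, 24 h, or 0–120 min for labile peptides. Reaction quenched with acetonitrile-ethanol containing N,N-dimethylbenzamide internal standard, filtered, then UPLC-MS. t1/2 from one-phase exponential decay; at least three experiments.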

Row | EC50 (Apelin receptor [1]) | EC50 (Apelin receptor [2]) | EC50 (Apelin receptor [4]) | Ki (Apelin receptor [5]) | Emax [6] | Emax [7] | half-life [9] | Compound | Activity (Rattus norvegicus [3]) | Activity (Rattus norvegicus [8])
1 | 22 nM | 367 nM | 141 nM | 13 nM | 53% | – | – | CCCC[C@H](NC(=O)[C@@H]1CCCN1C(=O)CNC(=O)[C@H](CCCCN)NC(=O)[C@H](Cc1cnc[nH]1)NC(=O)[C@H](CO)NC(=O)[C@H](CC(C)C)NC(=O)[C@H](CCCNC(=N)N)NC(=O)[C@@H]1CCCN1C(=O)[C@H](CCCNC(=N)N)NC(=O)[C@@H]1CCC(=O)N1)C(=O)N1CCC[C@H]1C(=O)N[C@H](Cc1cc(C2CCCC2)c(OCc2ccccc2)c(C2CCCC2)c1)C(=O)O | inactive | –
2 | 2.7 nM | 30 nM | 4.4 nM | – | – | 46% | 54 min | CCCC[C@H](NC(=O)[C@@H]1CCCN1C(=O)CNC(=O)[C@H](CCCCN)NC(=O)[C@H](Cc1cnc[nH]1)NC(=O)[C@H](CO)NC(=O)[C@H](CC(C)C)NC(=O)[C@H](CCCNC(=N)N)NC(=O)[C@@H]1CCCN1C(=O)[C@H](CCCNC(=N)N)NC(=O)[C@@H]1CCC(=O)N1)C(=O)N1CCC[C@H]1C(=O)N[C@](C)(Cc1ccc(OCc2ccccc2)cc1)C(=O)O | – | 30 mmHg
